Measured values as given in ChEMBL document CHEMBL3867435, “Chemical Constituents of Mangifera indica and Their Antiausterity Activity against the PANC-1 Human Pancreatic Cancer Cell Line” (J Nat Prod, 2016).
The source made the active and inactive calls. The rule behind the calls is not given here.

Experiments:
[1] = (§1) Antiausteritic activity against human PANC1 cells in nutrient-deprived medium measured after 24 hrs by WST8 assay; format: functional, PANC-1
How it was run: (§2)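 PANC-1 (Riken BRC) kept in DMEM + 10% FBS, 37 °C, 5% CO2. Seeded 1.5 × 10^4/well, 24 h in fresh DMEM, washed twice with PBS. Serial dilutions then given in DMEM or in NDM (salts, MEM vitamins, 25 mM HEPES, pH 7.4, no glucose/amino acids/serum) for 24 h. Viability read with 10% WST-8 in DMEM, 3 h, A450, vs control and blank; mean of three wells.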

[2] = Cytotoxicity against human PANC1 cells in Dulbecco's modified Eagle medium measured after 24 hrs by WST8 assay; format: toxicity, cell-based; conditions: panc-1, 24 h; how it was run: as §2
PANC-1 [3] = test: as §1; format: functional; how it was run: as §2
PANC-1 [4] = test: Induction of morphological changes in human PANC1 cells in nutrient-deprived medium at 10 uM measured after 24 hrs by acridine orange/ethidium bromide-staining based fluorescence microscopy; format: functional, cell-based
How it was run: (§3)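 After 24 h attachment (1.5 × 10^4/well, DMEM or RPMI-1640), cells were PBS-washed twice and exposed 24 h to compound in NDM (NDM alone as control). EB/AO reagent added for 5 min. Imaged at 20× in fluorescent and phase-contrast modes: green (AO) marks live cells, red (EB) marks dead cells.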

PANC-1 [5] = test: Induction of morphological changes in human PANC1 cells in nutrient-deprived medium at 5 uM measured after 6 hrs by phase contrast microscopic method; format: functional, cell-based
How it was run: (§4)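 Cells (3.0 × 10^6) plated in 35 mm dishes and attached overnight in complete medium. Washed twice with PBS, then treated at 5 μM in NDM. Held in a stage-top incubator at 37 °C, 5% CO2, with phase-contrast images taken every 5 min for 48 h.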

PANC-1 [6] = test: Induction of morphological changes in human PANC1 cells in nutrient-deprived medium assessed as plasma membrane blebbing at 5 uM measured after 9 hrs by phase contrast microscopic method; format: functional, cell-based; how it was run: as §4
[7] = Induction of cell death in human PANC1 cells in nutrient-deprived medium at 5 uM up to 24 hrs by phase contrast microscopic method; format: functional, PANC-1
How it was run: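 PANC-1 cells from the Riken bank, grown in DMEM with 10% FBS, were plated at 3.0 × 10^6 per 35 mm dish and left to attach overnight in complete medium. After two PBS washes they were treated in nutrient-deprived medium (inorganic salts, 25 mM HEPES pH 7.4, MEM vitamins; no glucose, amino acids or serum). Cells were kept in a stage-top incubator at 37 °C and 5% CO2, with phase-contrast images every 5 min.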

PANC-1 [8] = test: Induction of cell death in human PANC1 cells in nutrient-deprived medium at 5 uM after 48 hrs by phase contrast microscopic method; format: functional, cell-based; how it was run: as §4
PANC-1 [9] = test: Inhibition of mobility in human PANC1 cells in nutrient-deprived medium at 5 uM measured after 6 hrs by phase contrast microscopic method; format: functional, cell-based; how it was run: as §4
PANC-1 [10] = test: Induction of cell death in human PANC1 cells in nutrient-deprived medium at 10 uM measured after 24 hrs by acridine orange/ethidium bromide-staining based fluorescence microscopy; format: functional; how it was run: as §3

SMILES	PC50 [1] [µM]	Activity [2]	further results
C=C(CC[C@@H](C)[C@H]1CC[C@@]2(C)[C@@H]3CC[C@H]4C(C)(C)[C@@H](O)CC[C@@]45C[C@@]35CC[C@]12C)C(C)CO (stereo not given in full)	>100	Non-Toxic	
COc1cc(O)c(C(=O)c2ccc(O)cc2)c(O)c1	>100	Non-Toxic	
COc1cc(C[C@H]2C(=O)OC[C@@H]2Cc2ccc(OC)c(OC)c2)ccc1O [ARCTIGENIN]	0.8		
COc1cc(O)c(C(=O)c2ccc(O)cc2)c(O)c1[C@@H]1O[C@H](CO)[C@@H](O)[C@H](O)[C@H]1O	>100	Non-Toxic	
C[C@H](CC/C=C(\CO)C(=O)O)[C@H]1CC[C@@]2(C)[C@@H]3CC[C@H]4C(C)(C)[C@@H](O)CC[C@@]45C[C@@]35CC[C@]12C	52.1	Non-Toxic	
C=C(CC[C@@H](C)[C@H]1CC[C@@]2(C)[C@@H]3CC[C@H]4C(C)(C)[C@@H](OC(C)=O)CC[C@@]45C[C@@]35CC[C@]12C)C(C)C(=O)O (stereo not given in full)	11	Non-Toxic	Activity (PANC-1 [3]): Dose-dependent effect
C/C(=C\CC[C@@H](C)[C@H]1CC[C@@]2(C)[C@@H]3CC[C@H]4C(C)(C)C(=O)CC[C@@]45C[C@@]35CC[C@]12C)C(=O)O [MANGIFERONIC ACID]	>100	Non-Toxic	
C[C@H](CC/C=C(\CO)C(=O)O)[C@H]1CC[C@@]2(C)[C@@H]3CC[C@H]4C(C)(C)C(=O)CC[C@@]45C[C@@]35CC[C@]12C	>100	Non-Toxic	
C=C(CC[C@@H](C)[C@H]1CC[C@@]2(C)[C@@H]3CC[C@H]4C(C)(C)C(=O)CC[C@@]45C[C@@]35CC[C@]12C)[C@@H](C)C(=O)O	44.2	Non-Toxic	
C=C(CC[C@@H](C)[C@H]1CC[C@@]2(C)[C@@H]3CC[C@H]4C(C)(C)C(=O)CC[C@@]45C[C@@]35CC[C@]12C)[C@@H](C)C(=O)OC	22.8	Non-Toxic	
C=C(CC[C@@H](C)[C@H]1CC[C@@]2(C)[C@@H]3CC[C@H]4C(C)(C)[C@H](O)CC[C@@]45C[C@@]35CC[C@]12C)[C@@H](C)C(=O)O	4.8	Non-Toxic	Activity (PANC-1 [3]): Dose-dependent effect; Activity (PANC-1 [4]): Active; Activity (PANC-1 [5]): Active; Activity (PANC-1 [6]): Active; Activity [7]: >50%; Activity (PANC-1 [8]): Active; inhibition (PANC-1 [9]): Active; Activity (PANC-1 [10]): Active
O=c1[nH]cc(F)c(=O)[nH]1 [FLUOROURACIL]	>200		
CCCC/C=C\CCCCCCCCCCCC(=O)O[C@H]1CC[C@]23C[C@]24CC[C@]2(C)[C@@H]([C@H](C)CC/C=C(\C)C(=O)O)CC[C@@]2(C)[C@@H]4CC[C@H]3C1(C)C	69.6	Non-Toxic	
COc1cc(O)c(C(=O)c2ccc(O)cc2)c(O[C@@H]2O[C@H](CO)[C@@H](O)[C@H](O)[C@H]2O)c1 [MAHKOSIDE A]	>100	Non-Toxic	
C=C(CC[C@@H](C)[C@H]1CC[C@@]2(C)[C@@H]3CC[C@H]4C(C)(C)[C@@H](O)CC[C@@]45C[C@@]35CC[C@]12C)[C@@H](C)C(=O)O	>100	Non-Toxic	
O=c1c2cc(O)c(O)cc2oc2cc(O)c([C@@H]3O[C@H](CO)[C@@H](O)[C@H](O)[C@H]3O)c(O)c12 [MANGIFERIN]	>100	Non-Toxic	
C/C(=C\CC[C@@H](C)[C@H]1CC[C@@]2(C)[C@@H]3CC[C@H]4C(C)(C)[C@@H](O)CC[C@@]45C[C@@]35CC[C@]12C)C(=O)O [MANGIFEROLIC ACID]	>100	Non-Toxic	
C/C(=C\C(O)C[C@@H](C)[C@H]1CC[C@@]2(C)[C@@H]3CC[C@H]4C(C)(C)[C@@H](O)CC[C@@]45C[C@@]35CC[C@]12C)C(=O)O (stereo not given in full)	>100	Non-Toxic	
Nc1ccn([C@@H]2O[C@H](CO)[C@@H](O)C2(F)F)c(=O)n1 [GEMCITABINE]	> 100		
C=C(CC[C@@H](C)[C@H]1CC[C@@]2(C)[C@@H]3CC[C@H]4C(C)(C)[C@@H](O)CC[C@@]45C[C@@]35CC[C@]12C)[C@@H](C)C(=O)OC	>100	Non-Toxic	
COc1cc(O)c(C(=O)c2ccc(O)cc2)c(O)c1[C@@H]1O[C@H](CO)[C@@H](O)[C@H](O)[C@H]1OC(=O)c1ccc(O)cc1	>100	Non-Toxic	
C/C(=C\C(O)C[C@@H](C)[C@H]1CC[C@@]2(C)[C@@H]3CC[C@H]4C(C)(C)C(=O)CC[C@@]45C[C@@]35CC[C@]12C)C(=O)O (stereo not given in full)	32.3	Non-Toxic	
